Measured values from ChEMBL document CHEMBL1156170, “Enhanced Nrf2-dependent induction of glutathione in mouse embryonic fibroblasts by isoselenocyanate analog of sulforaphane” (Bioorg Med Chem Lett, 2010).
Active and inactive are the calls of the source. The calls are words filed in the database; no cut-off is given here.

Tests used:
[1] = tested on: HepG2; assay: Cytotoxicity against human HepG2 cells assessed as cell viability at 50 uM after 6 hrs by MTS assay relative to control; type: functional; conditions: HepG2, 6 h, read-out: Activity
[2] = tested on: HepG2; assay: Cytotoxicity against human HepG2 cells assessed as decrease in cell viability at 10 to 20 uM after 6 hrs by MTS assay; type: functional, cell-based
[3] = tested on: HepG2; assay: Cytotoxicity against human HepG2 cells assessed as cell viability at 50 uM after 6 hrs by MTS assay; type: functional, cell-based
[4] = target: T1, Nuclear factor erythroid 2-related factor 2 (Mus musculus) (UniProt Q60795); assay: Ratio of compound to sulforaphane activity for induction of nuclear NrF2 mediated GCLc in wild type MEF; type: functional
T1 sequence (whole entry): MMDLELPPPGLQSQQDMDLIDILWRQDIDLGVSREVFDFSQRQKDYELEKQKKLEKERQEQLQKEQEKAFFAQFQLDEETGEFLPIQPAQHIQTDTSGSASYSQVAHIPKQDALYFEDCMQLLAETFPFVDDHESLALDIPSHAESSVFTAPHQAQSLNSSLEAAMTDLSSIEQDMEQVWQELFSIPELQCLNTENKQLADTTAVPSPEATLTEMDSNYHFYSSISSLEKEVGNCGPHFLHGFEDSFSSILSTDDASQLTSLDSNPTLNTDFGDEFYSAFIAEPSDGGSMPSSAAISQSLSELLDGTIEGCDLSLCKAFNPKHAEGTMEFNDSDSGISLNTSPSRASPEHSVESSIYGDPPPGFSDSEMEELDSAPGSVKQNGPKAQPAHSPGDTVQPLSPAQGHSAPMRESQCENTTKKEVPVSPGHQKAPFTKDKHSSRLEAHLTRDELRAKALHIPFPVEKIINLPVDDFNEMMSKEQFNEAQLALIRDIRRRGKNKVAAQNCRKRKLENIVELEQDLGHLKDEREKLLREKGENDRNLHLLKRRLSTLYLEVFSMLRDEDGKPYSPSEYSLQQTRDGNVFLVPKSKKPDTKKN

[5] = target: T1, Nuclear factor erythroid 2-related factor 2 (Mus musculus); assay: Induction of NrF2-mediated glutathione production in wild type MEF at 10 uM after 6 hrs using Elmans reagent relative to control; type: functional
In short: (§1)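 Wildtype or Nrf2−/− MEF at 50% confluence given vehicle or 10 or 20 μM for 0, 6, 9 or 24 h; washed, lysed in 5% metaphosphoric acid, protein removed by centrifugation. Free GSH by enzymatic recycling with Ellman's reagent, absorbance over time; normalized to BCA protein and to vehicle control; mean ± SD, n=3.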

[6] = target: T1, Nuclear factor erythroid 2-related factor 2 (Mus musculus); assay: Reduction of NrF2-mediated glutathione production in wild type MEF at 20 uM after 6 hrs using Elmans reagent relative to control; type: functional; parameters: scale not given: the % may be the effect or the level left; in short: as §1
[7] = target: T1, Nuclear factor erythroid 2-related factor 2 (Mus musculus); assay: Induction of NrF2-mediated glutathione production in wild type MEF at 20 uM after 24 hrs using Elmans reagent relative to control; type: functional; in short: as §1
[8] = target: T1, Nuclear factor erythroid 2-related factor 2 (Mus musculus); assay: Induction of nuclear NrF2 expression in wild type MEF […] at 10 to 20 uM after 24 hrs by Western blotting relative to control; type: functional
In short: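 Wildtype MEF at 50% confluence treated with vehicle or 10 or 20 μM for 24 h; washed, trypsinized, nuclear extracts prepared. 20 μg nuclear protein per lane, 4-20% gradient gel, nitrocellulose, milk block, primary antibody overnight 4 °C, HRP secondary, chemiluminescence. Nrf2 band normalized to Lamin A, then to vehicle control; mean ± SD, n=3.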

[9] = target: T2, Nuclear factor erythroid 2-related factor 2 (Homo sapiens) (UniProt Q16236); assay: Induction of NrF2 in human HepG2 cells after 6 hrs by ARE-luciferase reporter gene assay; type: functional, cell-based
T2 sequence (whole entry): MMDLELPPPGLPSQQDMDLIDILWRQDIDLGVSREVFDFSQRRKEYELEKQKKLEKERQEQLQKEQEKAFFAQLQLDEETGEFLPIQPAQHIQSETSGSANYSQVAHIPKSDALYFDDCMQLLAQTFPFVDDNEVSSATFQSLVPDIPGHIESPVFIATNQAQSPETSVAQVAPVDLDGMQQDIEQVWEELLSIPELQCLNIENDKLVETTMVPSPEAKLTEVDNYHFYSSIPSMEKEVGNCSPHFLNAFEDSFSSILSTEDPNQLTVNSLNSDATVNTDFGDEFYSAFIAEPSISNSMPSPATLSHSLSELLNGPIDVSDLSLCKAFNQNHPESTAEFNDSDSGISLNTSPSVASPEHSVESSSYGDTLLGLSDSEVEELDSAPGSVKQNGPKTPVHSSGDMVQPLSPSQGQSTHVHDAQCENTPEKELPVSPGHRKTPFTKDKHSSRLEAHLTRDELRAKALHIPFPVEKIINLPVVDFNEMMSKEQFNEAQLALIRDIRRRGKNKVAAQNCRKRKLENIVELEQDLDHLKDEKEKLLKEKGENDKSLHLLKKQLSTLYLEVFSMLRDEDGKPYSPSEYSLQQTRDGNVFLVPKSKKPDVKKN
In short: (§2)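 HepG2 ARE-luciferase reporter cells at 50% confluence, fresh medium with vehicle or 5, 10 or 20 μM compound for 6 h. Washed in PBS, lysed, luciferase activity of extracts read in single-tube luminometer; normalized to vehicle control; mean ± SD of 3 independent experiments.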

[10] = target: T2, Nuclear factor erythroid 2-related factor 2 (Homo sapiens); assay: Induction of NrF2 in human HepG2 cells at 20 uM after 6 hrs by ARE-luciferase reporter gene assay relative to control; type: functional, cell-based; in short: as §2
[11] = tested on: HepG2; assay: Cytotoxicity against human HepG2 cells assessed as cell viability at 10 uM after 6 hrs by MTS assay; type: functional, cell-based
[12] = target: T1, Nuclear factor erythroid 2-related factor 2 (Mus musculus); assay: Induction of NrF2-mediated glutathione production in wild type MEF at 10 uM after 24 hrs using Elmans reagent relative to control; type: functional; in short: as §1
[13] = tested on: MEF; assay: Cytotoxicity against wild type MEF; type: cell-based; conditions: mouse
[14] = tested on: MEF; assay: Induction of GCLc in NrF2-deficient MEF at 20 uM after 24 hrs by Western blotting relative to control; type: functional, cell-based; conditions: Mus musculus
In short: (§3)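 Wildtype or Nrf2−/− MEF at 50% confluence given vehicle or 10 or 20 μM for 24 h; cytoplasmic extracts, 50 μg protein per lane, 4-20% gradient gel, nitrocellulose, western blot for GCLc with HRP secondary and chemiluminescence. GCLc normalized to actin, then to vehicle control; mean ± SD of 3 independent experiments.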

[15] = target: T2, Nuclear factor erythroid 2-related factor 2 (Homo sapiens); assay: Induction of NrF2 in human HepG2 cells at 10 uM after 6 hrs by ARE-luciferase reporter gene assay; type: functional, cell-based; in short: as §2
[16] = target: T2, Nuclear factor erythroid 2-related factor 2 (Homo sapiens); assay: Ratio of compound to sulforaphane for induction of NrF2 in human HepG2 cells; type: functional, cell-based
[17] = target: T1, Nuclear factor erythroid 2-related factor 2 (Mus musculus); assay: Induction of NrF2-mediated glutathione production in wild type MEF at 10 uM after 9 hrs using Elmans reagent relative to control; type: functional; in short: as §1
[18] = target: T1, Nuclear factor erythroid 2-related factor 2 (Mus musculus); assay: Induction of nuclear NrF2-mediated GCLc expression in wild type MEF at 20 uM after 24 hrs by Western blotting relative to control; type: functional; in short: as §3
[19] = tested on: MEF; assay: Induction of glutathione production in NrF2 deficient MEF at 10 uM after 24 hrs using Elmans reagent relative to control; type: functional, Mus musculus; in short: as §1
[20] = target: T1, Nuclear factor erythroid 2-related factor 2 (Mus musculus); assay: Reduction of NrF2-mediated glutathione production in wild type MEF at 10 uM after 6 hrs using Elmans reagent relative to control; type: functional; parameters: scale not given: the % may be the effect or the level left; in short: as §1
[21] = tested on: HepG2; assay: Cytotoxicity against human HepG2 cells assessed as decrease in cell viability after 6 hrs by MTS assay; type: functional, cell-based
[22] = tested on: MEF; assay: Induction of glutathione production in NrF2 deficient MEF at 20 uM after 24 hrs using Elmans reagent relative to control; type: functional, Mus musculus; in short: as §1
[23] = tested on: HepG2; assay: Cytotoxicity against human HepG2 cells assessed as cell viability at 20 uM after 6 hrs by MTS assay; conditions: HepG2, 6 h, read-out: Activity
[24] = tested on: MEF; assay: Cytotoxicity against NrF2 deficient MEF; type: cell-based; conditions: mouse

SMILES	viability at 50 µM [1]	Activity [2]	Activity [3]	Activity [6]	Activity [7]	fold change (FC) [8]	Activity [10]	Activity [11]	Activity [12]	Activity [15]	fold change (FC) [18]	Activity [20]	further results
[Se]=C=NCCc1ccccc1 [PHENETHYLISOSELENOCYANATE]	14%	Active											
[Se]=C=NCc1ccccc1 [BENZYLISOSELENOCYANATE]	0%	Active											
S=C=NCc1ccccc1			inactive										
S=C=NCCc1ccccc1			inactive										
C[S+]([O-])CCCCN=C=[Se] (centres undefined) [SUFORAPHANE ISOSELENOCYANATE]	0%	Active		20%	Active	4.5	5	inactive	160%	Active	4.1	40%	Activity [4]: 30%; Activity [5]: Active; Activity [9]: Dose-dependent effect; Activity [13]: Non-toxic; Activity [14]: inactive; Ratio [16]: 4; Activity [17]: Active; Activity [19]: 90%; Activity [21]: Dose-dependent effect; Activity [22]: 70%; viability at 20 µM [23]: 50%; Activity [24]: Non-toxic
C[S+]([O-])CCCCN=C=S (centres undefined)			inactive	20%	inactive	3.5	Active	inactive	Active	Active	3.2	40%	
